Measured values from ChEMBL document CHEMBL3784971, “Synthesis, characterization, antimicrobial and biofilm inhibitory studies of new esterquats” (Bioorg Med Chem Lett, 2016).

Tests used:
Candida albicans [1] = experiment: Fungicidal activity against Candida albicans MTCC 4748 after 24 hrs by serial dilution method; assay type: functional; conditions: MTCC 4748, 24 h
[Candida] aaseri [2] = Antimicrobial activity against Candida aaseri MTCC 1962 assessed as growth inhibition after 24 hrs by agar well diffusion method; assay type: functional; conditions: Yamadazyma aaseri, MTCC 1962, 24 h
Staphylococcus aureus [3] = experiment: Antibiofilm activity against Staphylococcus aureus MTCC 96 after 24 hrs by crystal violet staining based assay; assay type: functional, organism-based; conditions: MTCC 96, 24 h
Procedure, shortened: (§1)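 Biofilm inhibition tested for amine esters and esterquats. IC50 values (µg/mL) are the mean of three determinations, with ciprofloxacin as reference.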

Candida albicans [4] = experiment: Antimicrobial activity against Candida albicans MTCC 854 assessed as growth inhibition after 24 hrs by agar well diffusion method; assay type: functional; conditions: MTCC 854, 24 h
[Candida] aaseri [5] = Fungicidal activity against Candida aaseri MTCC 1962 after 24 hrs by serial dilution method; assay type: functional; conditions: Yamadazyma aaseri, MTCC 1962, 24 h
Pichia sporocuriosa [6] = experiment: Fungicidal activity against Issatchenkia hanoiensis MTCC 4755 after 24 hrs by serial dilution method; assay type: functional; conditions: MTCC 4755, 24 h
Candida albicans [7] = experiment: Antimicrobial activity against Candida albicans MTCC 227 assessed as growth inhibition after 24 hrs by agar well diffusion method; assay type: functional; conditions: MTCC 227, 24 h
Candida albicans [8] = experiment: Fungicidal activity against Candida albicans MTCC 854 after 24 hrs by serial dilution method; assay type: functional; conditions: MTCC 854, 24 h
Pseudomonas aeruginosa = experiment: Antimicrobial activity against Pseudomonas aeruginosa MTCC 2453 assessed as growth inhibition after 24 hrs by agar well diffusion method; assay type: functional; conditions: MTCC 2453, 24 h
Candida albicans [9] = experiment: Fungicidal activity against Candida albicans MTCC 227 after 24 hrs by serial dilution method; assay type: functional; conditions: MTCC 227, 24 h
Pichia sporocuriosa [10] = experiment: Antimicrobial activity against Issatchenkia hanoiensis MTCC 4755 assessed as growth inhibition after 24 hrs by agar well diffusion method; assay type: functional; conditions: MTCC 4755, 24 h
Candida albicans [11] = experiment: Fungicidal activity against Candida albicans MTCC 183 after 24 hrs by serial dilution method; assay type: functional; conditions: MTCC 183, 24 h
Pichia kudriavzevii [12] = experiment: Antimicrobial activity against Candida krusei MTCC 3020 assessed as growth inhibition after 24 hrs by agar well diffusion method; assay type: functional; conditions: MTCC 3020, 24 h
Candida albicans [13] = experiment: Antimicrobial activity against Candida albicans MTCC 1637 assessed as growth inhibition after 24 hrs by agar well diffusion method; assay type: functional; conditions: MTCC 1637, 24 h
Candida albicans [14] = experiment: Fungicidal activity against Candida albicans MTCC 7315 after 24 hrs by serial dilution method; assay type: functional; conditions: MTCC 7315, 24 h
Escherichia coli [15] = experiment: Bactericidal activity against Escherichia coli MTCC 739 after 24 hrs by serial dilution method; assay type: functional; conditions: MTCC 739, 24 h
Micrococcus luteus [16] = experiment: Antimicrobial activity against Micrococcus luteus MTCC 2470 assessed as growth inhibition after 24 hrs by agar well diffusion method; assay type: functional; conditions: MTCC 2470, 24 h
Bacillus subtilis [17] = experiment: Antimicrobial activity against Bacillus subtilis MTCC 121 assessed as growth inhibition after 24 hrs by agar well diffusion method; assay type: functional; conditions: MTCC 121, 24 h
Raoultella planticola [18] = experiment: Bactericidal activity against Klebsiella planticola MTCC 530 after 24 hrs by serial dilution method; assay type: functional; conditions: MTCC 530, 24 h
Candida albicans [19] = experiment: Antimicrobial activity against Candida albicans MTCC 3017 assessed as growth inhibition after 24 hrs by agar well diffusion method; assay type: functional; conditions: MTCC 3017, 24 h
Micrococcus luteus [20] = experiment: Bactericidal activity against Micrococcus luteus MTCC 2470 after 24 hrs by serial dilution method; assay type: functional; conditions: MTCC 2470, 24 h
Staphylococcus aureus [21] = experiment: Bactericidal activity against Staphylococcus aureus MTCC 96 after 24 hrs by serial dilution method; assay type: functional; conditions: MTCC 96, 24 h
Candida albicans [22] = experiment: Fungicidal activity against Candida albicans MTCC 1637 after 24 hrs by serial dilution method; assay type: functional; conditions: MTCC 1637, 24 h
Candida parapsilosis [23] = experiment: Fungicidal activity against Candida parapsilosis MTCC 1744 after 24 hrs by serial dilution method; assay type: functional; conditions: Lodderomyces parapsilosis, MTCC 1744, 24 h
Candida albicans [24] = experiment: Antimicrobial activity against Candida albicans MTCC 4748 assessed as growth inhibition after 24 hrs by agar well diffusion method; assay type: functional; conditions: MTCC 4748, 24 h
Candida albicans [25] = experiment: Fungicidal activity against Candida albicans MTCC 3958 after 24 hrs by serial dilution method; assay type: functional; conditions: MTCC 3958, 24 h
Candida albicans [26] = experiment: Antimicrobial activity against Candida albicans MTCC 183 assessed as growth inhibition after 24 hrs by agar well diffusion method; assay type: functional; conditions: MTCC 183, 24 h
Candida albicans [27] = experiment: Antimicrobial activity against Candida albicans MTCC 3018 assessed as growth inhibition after 24 hrs by agar well diffusion method; assay type: functional; conditions: MTCC 3018, 24 h
Micrococcus luteus [28] = experiment: Antibiofilm activity against Micrococcus luteus MTCC 2470 after 24 hrs by crystal violet staining based assay; assay type: functional, organism-based; conditions: MTCC 2470, 24 h; procedure, shortened: as §1
Candida albicans [29] = experiment: Fungicidal activity against Candida albicans MTCC 3017 after 24 hrs by serial dilution method; assay type: functional; conditions: MTCC 3017, 24 h
Staphylococcus aureus [30] = experiment: Antimicrobial activity against Staphylococcus aureus MTCC 96 assessed as growth inhibition after 24 hrs by agar well diffusion method; assay type: functional; conditions: MTCC 96, 24 h
Bacillus subtilis [31] = experiment: Bactericidal activity against Bacillus subtilis MTCC 121 after 24 hrs by serial dilution method; assay type: functional; conditions: MTCC 121, 24 h
Staphylococcus aureus [32] = experiment: Bactericidal activity against Staphylococcus aureus MLS16 MTCC 2940 after 24 hrs by serial dilution method; assay type: functional; conditions: MLS16 MTCC 2940, 24 h
Staphylococcus aureus [33] = experiment: Antibiofilm activity against Staphylococcus aureus MLS16 MTCC 2940 after 24 hrs by crystal violet staining based assay; assay type: functional, organism-based; conditions: MLS16 MTCC 2940, 24 h; procedure, shortened: as §1
Candida albicans [34] = experiment: Antimicrobial activity against Candida albicans MTCC 7315 assessed as growth inhibition after 24 hrs by agar well diffusion method; assay type: functional; conditions: MTCC 7315, 24 h
Nakaseomyces glabratus [35] = experiment: Antimicrobial activity against Candida glabrata MTCC 3019 assessed as growth inhibition after 24 hrs by agar well diffusion method; assay type: functional; conditions: MTCC 3019, 24 h
Bacillus subtilis [36] = experiment: Antibiofilm activity against Bacillus subtilis MTCC 121 after 24 hrs by crystal violet staining based assay; assay type: functional, organism-based; conditions: MTCC 121, 24 h; procedure, shortened: as §1
Staphylococcus aureus [37] = experiment: Antimicrobial activity against Staphylococcus aureus MLS16 MTCC 2940 assessed as growth inhibition after 24 hrs by agar well diffusion method; assay type: functional; conditions: MLS16 MTCC 2940, 24 h
Raoultella planticola [38] = experiment: Antimicrobial activity against Klebsiella planticola MTCC 530 assessed as growth inhibition after 24 hrs by agar well diffusion method; assay type: functional; conditions: MTCC 530, 24 h
Candida parapsilosis [39] = experiment: Antimicrobial activity against Candida parapsilosis MTCC 1744 assessed as growth inhibition after 24 hrs by agar well diffusion method; assay type: functional; conditions: Lodderomyces parapsilosis, MTCC 1744, 24 h
Escherichia coli [40] = experiment: Antimicrobial activity against Escherichia coli MTCC 739 assessed as growth inhibition after 24 hrs by agar well diffusion method; assay type: functional; conditions: MTCC 739, 24 h
Pichia kudriavzevii [41] = experiment: Fungicidal activity against Candida krusei MTCC 3020 after 24 hrs by serial dilution method; assay type: functional; conditions: MTCC 3020, 24 h
Candida albicans [42] = experiment: Fungicidal activity against Candida albicans MTCC 3018 after 24 hrs by serial dilution method; assay type: functional; conditions: MTCC 3018, 24 h
Nakaseomyces glabratus [43] = experiment: Fungicidal activity against Candida glabrata MTCC 3019 after 24 hrs by serial dilution method; assay type: functional; conditions: MTCC 3019, 24 h
Candida albicans [44] = experiment: Antimicrobial activity against Candida albicans MTCC 3958 assessed as growth inhibition after 24 hrs by agar well diffusion method; assay type: functional; conditions: MTCC 3958, 24 h

CCCCCCCCCCCC[N+](C)(C)CCCCCCCCCCC(=O)OC.[Cl-]
MFC (Candida albicans [1]): 31.2 µg/mL
MIC ([Candida] aaseri [2]): 31.2 µg/mL
IC50 (Staphylococcus aureus [3]): 9.1 µg/mL
MIC (Candida albicans [4]): 31.2 µg/mL
MFC ([Candida] aaseri [5]): 62.5 µg/mL
MFC (Pichia sporocuriosa [6]): 62.5 µg/mL
MIC (Candida albicans [7]): 31.2 µg/mL
MFC (Candida albicans [8]): 62.5 µg/mL
MIC (Pseudomonas aeruginosa): > 125 µg/mL
MFC (Candida albicans [9]): 31.2 µg/mL
MIC (Pichia sporocuriosa [10]): 31.2 µg/mL
MFC (Candida albicans [11]): 31.2 µg/mL
MIC (Pichia kudriavzevii [12]): 62.5 µg/mL
MIC (Candida albicans [13]): 62.5 µg/mL
MFC (Candida albicans [14]): 31.2 µg/mL
MBC (Escherichia coli [15]): 31.2 µg/mL
MIC (Micrococcus luteus [16]): 7.8 µg/mL
MIC (Bacillus subtilis [17]): 15.6 µg/mL
MBC (Raoultella planticola [18]): 15.6 µg/mL
MIC (Candida albicans [19]): 31.2 µg/mL
MBC (Micrococcus luteus [20]): 31.2 µg/mL
MBC (Staphylococcus aureus [21]): 31.2 µg/mL
MFC (Candida albicans [22]): 62.5 µg/mL
MFC (Candida parapsilosis [23]): 62.5 µg/mL
MIC (Candida albicans [24]): 15.6 µg/mL
MFC (Candida albicans [25]): 31.2 µg/mL
MIC (Candida albicans [26]): 31.2 µg/mL
MIC (Candida albicans [27]): 62.5 µg/mL
IC50 (Micrococcus luteus [28]): 8.8 µg/mL
MFC (Candida albicans [29]): 62.5 µg/mL
MIC (Staphylococcus aureus [30]): 15.6 µg/mL
MBC (Bacillus subtilis [31]): 31.2 µg/mL
MBC (Staphylococcus aureus [32]): 31.2 µg/mL
IC50 (Staphylococcus aureus [33]): 22.2 µg/mL
MIC (Candida albicans [34]): 31.2 µg/mL
MIC (Nakaseomyces glabratus [35]): 31.2 µg/mL
IC50 (Bacillus subtilis [36]): 8.5 µg/mL
MIC (Staphylococcus aureus [37]): 7.8 µg/mL
MIC (Raoultella planticola [38]): 7.8 µg/mL
MIC (Candida parapsilosis [39]): 62.5 µg/mL
MIC (Escherichia coli [40]): 15.6 µg/mL
MFC (Pichia kudriavzevii [41]): 62.5 µg/mL
MFC (Candida albicans [42]): 62.5 µg/mL
MFC (Nakaseomyces glabratus [43]): 31.2 µg/mL
MIC (Candida albicans [44]): 62.5 µg/mL
